Measured values pooled from the literature.
Target: Serine/threonine-protein kinase 4 (STK4, Homo sapiens, UniProt Q13043)
Sequence (Q13043 1-487, as in one of the studies): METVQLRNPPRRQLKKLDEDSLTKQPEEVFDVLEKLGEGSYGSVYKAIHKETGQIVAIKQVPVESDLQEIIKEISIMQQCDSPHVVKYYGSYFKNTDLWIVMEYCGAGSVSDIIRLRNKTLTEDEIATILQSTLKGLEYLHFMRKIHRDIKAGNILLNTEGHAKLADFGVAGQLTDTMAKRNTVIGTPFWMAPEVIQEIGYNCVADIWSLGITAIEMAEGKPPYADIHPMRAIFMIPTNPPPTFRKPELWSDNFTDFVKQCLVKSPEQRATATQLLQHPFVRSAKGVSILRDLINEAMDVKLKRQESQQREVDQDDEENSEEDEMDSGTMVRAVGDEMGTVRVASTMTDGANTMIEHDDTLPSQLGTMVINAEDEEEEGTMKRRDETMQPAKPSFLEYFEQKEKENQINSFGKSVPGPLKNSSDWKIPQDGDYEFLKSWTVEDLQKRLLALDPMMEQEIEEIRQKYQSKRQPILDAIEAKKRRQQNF

| SMILES | observed | mode | method | tested at | endpoint | value |
| --- | --- | --- | --- | --- | --- | --- |
| Cn1cc(-c2cccc(N3CCc4c(sc5c4CC(C)(C)C5)C3=O)c2CO)cc(Nc2ccncn2)c1=O | enzyme activity | inhibitor |  | 1 µM | inhibition | -4% |
| COc1ncccc1-c1cnn2ccc(N3CCN(C(=O)OC(C)C)CC3)nc12 | binding |  | competition with immobilised ligand | 1 µM | remaining binding | 40% |
| O=c1[nH]c2ccccc2n1C1CCN(Cc2ccc(-c3[nH]c4cc5ncnc5cc4nc3-c3ccccc3)cc2)CC1 | cell-free assay |  |  | 0.5 µM | remaining signal | 95.2% |
| C#Cc1n[nH]c2c(-c3cn(C(C)c4ccccn4)c(=O)[nH]c3=O)cc(F)cc12 (stereo not drawn) | enzyme activity | inhibitor |  | 1 µM | inhibition | 3.7% |
| Cc1nn(C)cc1-c1nc2c(N3CCN(Cc4ccc(Cl)cc4)CC3)c(Cl)cnc2[nH]1 | binding |  | competition with immobilised ligand | 1 µM | remaining binding | 100% |
| CC(C)(C)c1cc(C=C(C#N)C#N)cc(Br)c1O | enzyme activity | inhibitor |  | 0.5 µM | remaining activity | 90.5% |
| Clc1cccc(-c2c[nH]c3nccc(N4CCOCC4)c23)c1 | thermal stability |  | DSF | 20 µM | ΔTm | > 8 °C |
| Nc1ncc(-c2nc(N3CCOCC3)nc(N3CCOCC3)n2)c(C(F)F)n1 | binding |  | competition with immobilised ligand | 10 µM | remaining binding | 86% |
| Cn1cc(-c2cc(F)cc(N3CCn4c(cc5c4CCCC5)C3=O)c2CO)cc(Nc2ccc(N3CCN(C4COC4)CC3)cn2)c1=O | enzyme activity | inhibitor |  | 0.1 µM | inhibition | 13% |
| NC(=O)c1cccc(-c2c[nH]c3ncnc(N4CCOCC4)c23)c1 | thermal stability |  | DSF | 20 µM | ΔTm | > 8 °C |
| Cn1cncc1[C@](O)(COc1ccc(C#N)cc1-c1ccc(OC(F)(F)F)cc1)c1ccc(C#N)cc1 | cell-free assay |  | competition with immobilised ligand | 1 µM | remaining binding | 86% |
| C#Cc1n[nH]c2c(-c3cn([C@@H](C)c4ccccc4)c(=O)[nH]c3=O)cc(F)cc12 | enzyme activity | inhibitor |  | 0.1 µM | inhibition | -0.9% |
